Assay results as given in ChEMBL document CHEMBL1135468 (J Med Chem, 2002).
*1 amine or outer side, *2 acyl side, *3 side chain or, on linkers, in order; H or OH if unused. Where a SMILES comes first, the peptide text is derived from it. Bridges are numbered along the chain shown (N, C = ends). [ ]: non-standard residue; d: D form. The star is where a group is joined. 6FAM = O=C1OC2(c3ccc(O)cc3Oc3cc(O)ccc32)c2cc(C(=O)*)ccc21; X4 = O=C(CC1(S[*:2])CCCCC1)[*:1]; X1 = O=C([C@@H](O)CS[*:2])[*:1]; Orn = NCCC[C@H](N)C(=O)O; Mpa = O=C(O)CCS

How the values were obtained:
Oxytocin receptor = molecular target: T1, Oxytocin receptor (Homo sapiens, UniProt P30559); assay: Binding affinity for human oxytocin receptor
T1 sequence (P30559 whole entry): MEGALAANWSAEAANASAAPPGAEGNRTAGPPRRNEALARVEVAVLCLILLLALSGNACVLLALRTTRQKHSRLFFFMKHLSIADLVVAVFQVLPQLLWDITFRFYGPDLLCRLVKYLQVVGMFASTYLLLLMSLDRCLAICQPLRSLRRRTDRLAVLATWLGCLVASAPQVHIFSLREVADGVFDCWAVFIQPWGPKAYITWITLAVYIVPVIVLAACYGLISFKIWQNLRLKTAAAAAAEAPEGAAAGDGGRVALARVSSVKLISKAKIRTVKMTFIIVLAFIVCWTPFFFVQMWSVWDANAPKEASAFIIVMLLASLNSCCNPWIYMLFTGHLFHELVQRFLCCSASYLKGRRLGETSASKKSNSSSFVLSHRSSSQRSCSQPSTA

Vasopressin V1a receptor = Vasopressin V1a receptor (Homo sapiens, UniProt P37288); assay: Binding affinity for human Vasopressin V1a receptor
Vasopressin V1a receptor, sequence (P37288 whole entry): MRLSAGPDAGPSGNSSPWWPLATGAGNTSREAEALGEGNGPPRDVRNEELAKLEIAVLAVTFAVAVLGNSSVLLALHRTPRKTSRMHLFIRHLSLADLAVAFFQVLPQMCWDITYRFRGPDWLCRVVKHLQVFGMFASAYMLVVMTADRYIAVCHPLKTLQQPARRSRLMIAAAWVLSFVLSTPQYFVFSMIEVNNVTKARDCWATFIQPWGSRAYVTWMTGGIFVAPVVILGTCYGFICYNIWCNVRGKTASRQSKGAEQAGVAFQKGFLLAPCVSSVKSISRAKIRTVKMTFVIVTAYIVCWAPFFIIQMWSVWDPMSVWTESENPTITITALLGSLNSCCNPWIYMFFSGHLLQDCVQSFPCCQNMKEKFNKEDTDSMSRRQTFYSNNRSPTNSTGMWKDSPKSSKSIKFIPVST

Vasopressin V1b receptor = molecular target: T2, Vasopressin V1b receptor (Homo sapiens, UniProt P47901); assay: Binding affinity towards human Vasopressin V1b receptor
T2 sequence (P47901 whole entry): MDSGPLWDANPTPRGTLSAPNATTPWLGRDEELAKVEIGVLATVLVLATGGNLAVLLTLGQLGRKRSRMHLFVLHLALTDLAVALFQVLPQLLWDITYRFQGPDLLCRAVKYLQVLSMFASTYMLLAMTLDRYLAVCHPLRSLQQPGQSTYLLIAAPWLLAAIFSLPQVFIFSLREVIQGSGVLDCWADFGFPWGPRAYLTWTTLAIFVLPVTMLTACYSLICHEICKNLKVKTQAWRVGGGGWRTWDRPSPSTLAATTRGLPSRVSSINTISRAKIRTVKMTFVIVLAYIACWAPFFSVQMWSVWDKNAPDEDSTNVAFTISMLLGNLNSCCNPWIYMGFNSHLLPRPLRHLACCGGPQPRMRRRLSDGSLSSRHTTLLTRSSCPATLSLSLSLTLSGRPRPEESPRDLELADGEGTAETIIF
Summary of the method: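 Competition binding on membranes from CHO cells stably expressing one human receptor, butyrate-treated (5 mM, overnight). Radioligands: OT, 200-250 pM [125I]OTA or 120-180 pM [125I]HO-LVA; V1a, 40-60 pM [125I]HO-LVA; V1b, 1-3 nM [3H]AVP. Competitor 1 pM-1 µM; nonspecific with 1 µM unlabeled ligand; 1 h, 30 °C. Ki by nonlinear least-squares, ≥3 experiments in triplicate.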

Vasopressin V2 receptor = Vasopressin V2 receptor (Homo sapiens, UniProt P30518); assay: Binding affinity towards human Vasopressin V2 receptor
Vasopressin V2 receptor, sequence (P30518 whole entry): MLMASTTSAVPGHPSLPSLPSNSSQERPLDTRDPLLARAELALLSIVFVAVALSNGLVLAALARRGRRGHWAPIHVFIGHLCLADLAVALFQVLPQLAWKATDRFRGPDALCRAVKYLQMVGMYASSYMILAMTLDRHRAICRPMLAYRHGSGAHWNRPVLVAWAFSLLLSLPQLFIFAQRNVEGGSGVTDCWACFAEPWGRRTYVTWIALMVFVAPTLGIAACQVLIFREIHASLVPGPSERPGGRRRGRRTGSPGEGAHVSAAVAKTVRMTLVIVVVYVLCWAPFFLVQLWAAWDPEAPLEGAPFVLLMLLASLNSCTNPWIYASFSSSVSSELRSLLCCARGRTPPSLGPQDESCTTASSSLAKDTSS
Summary of the method: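 Human V2 receptor stably expressed in CHO cells, butyrate-treated (5 mM, overnight); membranes at 5-10 µg protein/assay competed against 1-3 nM [3H]AVP. Fluorescent ligand ranged 1 pM-1 µM; nonspecific binding defined with 1 µM unlabeled ligand. Incubation 1 h at 30 °C. Ki from nonlinear least-squares fit of two independent experiments, each run in triplicate.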

Structure (SMILES)	Ki (Oxytocin receptor)	Ki (Vasopressin V1a receptor)	Ki (Vasopressin V1b receptor)	Ki (Vasopressin V2 receptor)
CC[C@H](C)[C@@H]1NC(=O)[C@@H](Cc2ccc(O)cc2)NC(=O)CC2(CCCCC2)SSC[C@@H](C(=O)N2CCC[C@H]2C(=O)N[C@@H](CCCNC(=O)c2ccc3c(c2)C2(OC3=O)c3ccc(O)cc3Oc3cc(O)ccc32)C(=O)O)NC(=O)[C@H](CC(N)=O)NC(=O)[C@H]([C@@H](C)O)NC1=O	126 nM	656 nM	> 1000 nM	> 10000 nM
CC[C@H](C)[C@@H]1NC(=O)[C@H](Cc2ccc(OC)cc2)NC(=O)CC2(CCCCC2)SSC[C@@H](C(=O)N2CCC[C@H]2C(=O)N[C@@H](CCCN)C(=O)N[C@@H](Cc2ccc(O)cc2)C(N)=O)NC(=O)[C@H](CC(N)=O)NC(=O)[C@H]([C@@H](C)O)NC1=O (Y(Me)ITNCP[Orn]Y-NH2; linker N-5 via X4)	0.21 nM	3.9 nM	> 10000 nM	930 nM
CC[C@H](C)[C@@H]1NC(=O)[C@H](Cc2ccc(O)cc2)NC(=O)[C@@H](O)CSSC[C@@H](C(=O)N2CCC[C@H]2C(=O)N[C@@H](CCCCNC(=O)c2ccc3c(c2)C2(OC3=O)c3ccc(O)cc3Oc3cc(O)ccc32)C(=O)NCC(N)=O)NC(=O)[C@H](CC(N)=O)NC(=O)[C@H](CCC(N)=O)NC1=O (YIQNCPK(6FAM)G-NH2; linker N-5 via X1)	0.34 nM	13.7 nM	66 nM	
CC[C@H](C)[C@@H]1NC(=O)[C@H](Cc2ccc(O)cc2)NC(=O)[C@@H](O)CSSC[C@@H](C(=O)N2CCC[C@H]2C(=O)N[C@@H](CCCNC(=O)c2ccc3c(c2)C2(OC3=O)c3ccc(O)cc3Oc3cc(O)ccc32)C(=O)NCC(N)=O)NC(=O)[C@H](CC(N)=O)NC(=O)[C@H](CCC(N)=O)NC1=O (YIQNCP[Orn](6FAM)G-NH2; linker N-5 via X1)	0.18 nM	12.2 nM	126 nM	
CC[C@H](C)[C@@H]1NC(=O)[C@H](Cc2ccc(O)cc2)NC(=O)CCSSC[C@@H](C(=O)N2CCC[C@H]2C(=O)N[C@@H](CCCCNC(=O)c2ccc3c(c2)C2(OC3=O)c3ccc(O)cc3Oc3cc(O)ccc32)C(=O)NCC(N)=O)NC(=O)[C@H](CC(N)=O)NC(=O)[C@H](CCC(N)=O)NC1=O ([Mpa]YIQNCPK(6FAM)G-NH2; disulfide 1-6)	0.29 nM	57 nM	124 nM	> 10000 nM
CC[C@H](C)[C@@H]1NC(=O)[C@H](Cc2ccc(O)cc2)NC(=O)CCSSC[C@@H](C(=O)N2CCC[C@H]2C(=O)N[C@@H](CCCNC(=O)c2ccc3c(c2)C2(OC3=O)c3ccc(O)cc3Oc3cc(O)ccc32)C(=O)NCC(N)=O)NC(=O)[C@H](CC(N)=O)NC(=O)[C@H](CCC(N)=O)NC1=O ([Mpa]YIQNCP[Orn](6FAM)G-NH2; disulfide 1-6)	0.25 nM	107 nM	393 nM	> 10000 nM
